# Results pooled from the literature.
# Each line is one published result; the experiments were not run side by side.
# Target: Eukaryotic translation initiation factor 2-alpha kinase 1 (EIF2AK1, Homo sapiens, UniProt Q9BQI3)
Compound,test,conditions,remaining binding [%]
Cc1nc(N2CC[C@@H](O)C2)ncc1-c1cc(C(F)(F)F)cc2[nH]ncc12,"binding, competition with immobilised ligand",1 µM,98
Cc1cnc(Nc2ccc(C(=O)N3CCC(N4CCCC4)CC3)cc2)nc1-c1cc2ccccc2s1,"binding, competition with immobilised ligand",1 µM,100
O=C(NCc1ncc(C(F)(F)F)cc1Cl)c1ccc2c(c1)C1(CCS(=O)(=O)CC1)[C@@H](C1CC1)N2S(=O)(=O)c1ccc(F)cc1,"cell-free assay, competition with immobilised ligand",1 µM,94
COc1ccnn2ncc(-c3ccnc(N(C)C)n3)c12,binding,1 µM,95
C[C@@H](c1ccc(-n2cnc3c(N)ncnc32)cc1)N1CCc2nn(C)c(Cc3ccccc3)c2C1=O,"binding, competition with immobilised ligand",0.1 µM,66
FC(F)(F)Oc1cccc(-c2cnc3ccc(-c4ccncc4)nn23)c1,"cell-free assay, competition with immobilised ligand",5 µM,88
CS(=O)(=O)N1CCCC(NC(=O)[C@H](CCC2CCCCC2)NC(=O)c2ccc(CNC(=O)c3cnc4ccccn34)cc2)C1 (stereo partly shown),"cell-free assay, competition with immobilised ligand",0.1 µM,91
O=C(NCCCN1CCOCC1)c1ccc(Nc2ncc(Cl)c(-c3ccc(Cl)s3)n2)cc1,"binding, competition with immobilised ligand",1 µM,97
O=C(NCC1CCOCC1)c1n[nH]cc1NC(=O)c1c(F)cccc1F,"binding, competition with immobilised ligand",1 µM,87
c1cncc(-c2cccc(Nc3nccc(NC4CCCCC4)n3)c2)c1,"binding, competition with immobilised ligand",10 µM,87
CN(C)c1ncc(F)c(-c2cnn3ncccc23)n1,binding,1 µM,100
Cc1nc(C2CCN(C(=O)c3ccc(OC(F)(F)F)cc3N)CC2)c2ncc(N3CCN(C)CC3)cc2n1,"cell-free assay, competition with immobilised ligand",1 µM,85
C[C@H]1CCN(c2nccc(-c3cnn4ncccc34)n2)C1,binding,1 µM,73
Nc1cnc(N2CCc3cc(S(=O)(=O)Nc4c(F)cc(Cl)cc4F)cc(N4CCCC4=O)c32)nc1,"cell-free assay, competition with immobilised ligand",1 µM,94
CC1CCCN1c1nccc(-c2cnn3ncccc23)n1 (stereo not shown),binding,1 µM,100
COc1cnc(Nc2cccc(S(N)(=O)=O)c2)nc1N1CCN(c2ccccc2)CC1,"binding, competition with immobilised ligand",1 µM,100
c1cnn2ncc(-c3ccnc(N4CCC45COC5)n3)c2c1,binding,1 µM,49
O=C(c1ccc(Nc2ncc(Cl)c(-c3ccc(Cl)s3)n2)cc1)N1CCC(N2CCCC2)CC1,"binding, competition with immobilised ligand",1 µM,86
Cc1cnn2ncc(-c3ccnc(N(C)C)n3)c2c1,binding,1 µM,84
C[C@@H](c1cccc(C#N)c1)n1cc(Cl)cc(C(N)=O)c1=N,"cell-free assay, competition with immobilised ligand",1 µM,95
F[C@@H]1CCN(c2nccc(-c3cnn4ncccc34)n2)C1,binding,1 µM,100
CCN1CCN(Cc2ccc(C(=O)Nc3ccc(C)c(Oc4ccc5c(c4)CC(=O)N5)c3)cc2C(F)(F)F)CC1,"binding, competition with immobilised ligand",1 µM,100
